For data set [1], the system named is CEM-SS. The data set can be described thus: 50% inhibitory concentration for cytopathicity of HIV-1 RF in CEM-SS cells. To be noted: Homo sapiens. It is filed as functional, cell-based. In outline:
(§1)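 CEM-SS cells infected with HIV-1 RF; drug-induced protection from viral cytopathic effect read by XTT, as percent of uninfected drug-free control. EC50 is the concentration giving 50% protection. Triplicate wells on each plate, two sister plates; the plate EC50s (each a triplicate average) were averaged. XTT results were confirmed by supernatant RT and p24 levels. NA means no inhibition up to the concentration cytotoxic to uninfected cells.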
(Damage to the host cells serves as the signal in cytopathic effect assays.)

For a further data set, the system named is CCRF-CEM. Put plainly: Concentration inhibiting 50% of mock-infected CEM cells. It is filed as functional. To be noted: Homo sapiens. The essentials:
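Uninfected (mock-infected) CEM-SS cultures exposed to drug. Viability by XTT, expressed as percent of drug-free control. CC50 is the concentration causing 50% cell death. Triplicates on each plate, two sister plates averaged.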

Data set [2] can be described thus: Therapeutic index was determined for the compound as CC50/EC50. To be noted: read-out: TI. In outline:
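Ratio of CC50 (XTT viability, uninfected CEM-SS) to EC50 (XTT protection from HIV-1 RF cytopathicity in CEM-SS). Both values come from triplicates on each plate, two sister plates averaged. NA means no antiviral inhibition up to the cytotoxic concentration.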

The target in data set [3] is T1, Human immunodeficiency virus type 1 reverse transcriptase (Human immunodeficiency virus 1, UniProt Q72547). The data set can be described thus: Inhibition of HIV-1 Reverse transcriptase using poly-(rc)-oligo(dg) as the template primer. In outline: (§2)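 Purified p66/51 HIV-1 reverse transcriptase. Inhibition read as incorporation of [32P]-TTP into poly(rA)·oligo(dT) or of [32P]GTP into poly(rC)·oligo(dG) homopolymer template-primer.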

Data set [4] concerns the target T1, Human immunodeficiency virus type 1 reverse transcriptase. Put plainly: Inhibition of HIV-1 Reverse transcriptase using poly-(ra)-oligo(dt) as the template primer. To be noted: read-out: IC50. The essentials:
as §2

The subject of data set [5] is CEM-SS. Put plainly: 50% inhibitory concentration for cytopathicity of HIV-1 RF in CEM-SS cells; NA=Not active (EC50 uM). It is filed as functional, cell-based, Homo sapiens. The essentials: as §1

In turn, `COC(=O)CCCCC=C(c1cc(Cl)c(OC)c(C(=O)OC)c1)c1cc(Cl)c(OC)c(C(=O)OC)c1` displayed an EC50 in the data set on CEM-SS [1] of 1.5 µM. For the same compound, the CC50 with CCRF-CEM is 152 µM. For the same compound, the selectivity ratio in data set [2] stood at 101. Besides, the results for the 50% inhibitory concentration (IC50) in data set [3] and in data set [4] were 0.47 µM and 3.35 µM, respectively.

As for `COC(=O)CCC=C(c1cc(Cl)c(OC)c(C(=O)OC)c1)c1cc(Cl)c(OC)c(C(=O)OC)c1`, in the data set on CEM-SS [1], a half-maximal effect (EC50) was put at 4.8 µM. In the data set with CCRF-CEM, this compound registered a CC50 of 29.4 µM. The selectivity ratio in data set [2] stood at 6.1. In addition, the 50% inhibitory concentration (IC50) in data set [3] was 7.2 µM; in data set [4], over 100 µM.

Regarding `COC(=O)CCCCC(c1cc(Cl)c(OC)c(C(=O)OC)c1)c1cc(Cl)c(OC)c(C(=O)OC)c1`, the CC50 in the data set with CCRF-CEM stood at 21.3 µM. In data set [3], this compound registered an IC50 of 100 µM. Also, the EC50 result in the data set on CEM-SS [5] is reported as “Not Active”.

In the data set on CEM-SS [1], `COC(=O)c1cc(C(=CCC2OCCO2)c2cc(Cl)c(OC)c(C(=O)OC)c2)cc(Cl)c1OC` registered a concentration giving a half-maximal response (EC50) of 6.5 µM. Half-maximal cytotoxicity in the data set on CCRF-CEM (CC50) was put at 26 µM. For the same compound, in data set [2], the selectivity ratio came to 4. The results for the IC50 in data set [3] and in data set [4] were 3.2 µM and 20.5 µM, respectively.

Compound `COC(=O)c1cc(C(=CCCCCBr)c2cc(Cl)c(OC)c(C(=O)OC)c2)cc(Cl)c1OC` had an EC50 with CEM-SS [1] of 2.8 µM. This compound yielded a CC50 in the data set on CCRF-CEM of 98.7 µM. Also, the values for the IC50 in data set [3] and in data set [4] were 11 µM and 1.9 µM, respectively.

`CCC(=O)CCCC=C(c1cc(Cl)c(OC)c(C(=O)OC)c1)c1cc(Cl)c(OC)c(C(=O)OC)c1` had an EC50 in the data set on CEM-SS [1] of 2.8 µM. Besides, in the data set on CCRF-CEM, the CC50 was 24.6 µM. Further, the selectivity ratio in data set [2] came out at 8.8. The same compound showed an IC50 in data set [3] of 1 µM.

`COC(=O)c1cc(C(=CCCc2ccccc2)c2cc(Br)c(OC)c(C(=O)OC)c2)cc(Br)c1OC` registered a half-maximal cytotoxic concentration (CC50) with CCRF-CEM of 31.5 µM. Moreover, in the data set on CEM-SS [5], the concentration giving a half-maximal response (EC50) entry is “Not Active”.

The compound `CCCCCC=C(c1cc(F)c(OC)c(C(=O)OC)c1)c1cc(F)c(OC)c(C(=O)OC)c1` returned a CC50 in the data set with CCRF-CEM of 13.4 µM. The same compound displayed an IC50 in data set [3] of 10 µM. Also, in the data set on CEM-SS [5], the EC50 result is listed as “Not Active”.

`COC(=O)CCCC=C(c1cc(F)c(OC)c(C(=O)OC)c1)c1cc(F)c(OC)c(C(=O)OC)c1` yielded an EC50 in the data set on CEM-SS [1] of 1.9 µM. Also, the CC50 with CCRF-CEM worked out at 68.3 µM. Further, the selectivity ratio in data set [2] was 35.9.

For the compound `COC(=O)c1cc(C(=CCCCCN=[N+]=[N-])c2cc(Cl)c(OC)c(C(=O)OC)c2)cc(Cl)c1OC`, a half-maximal effect with CEM-SS [1] (EC50) was put at 7.1 µM. For the same compound, in the data set on CCRF-CEM, the midpoint of cytotoxicity, the CC50, lay at 176 µM. The IC50 was determined as 1.3 µM in data set [3] and 0.8 µM in data set [4].

Consider `COC(=O)CC=C(c1cc(Cl)c(OC)c(C(=O)OC)c1)c1cc(Cl)c(OC)c(C(=O)OC)c1`, for which the midpoint of cytotoxicity in the data set on CCRF-CEM, the CC50, lay at 13.3 µM. Moreover, the IC50 in data set [3] is 2.2 µM; in data set [4], over 100 µM. For the same compound, the EC50 result with CEM-SS [5] was “Not Active”.

Regarding `CCC(=O)CCCC=C(c1cc(Cl)c(OC)c(CO)c1)c1cc(Cl)c(OC)c(CO)c1`, it took 14.2 µM to reach half-maximal cytotoxicity in the data set on CCRF-CEM (CC50). Moreover, the EC50 entry in the data set on CEM-SS [5] is given as “Not Active”.

`CCNC(=O)OCCCCC=C(c1cc(Cl)c(OC)c(C(=O)OC)c1)c1cc(Cl)c(OC)c(C(=O)OC)c1` showed a CC50 in the data set on CCRF-CEM of 8.4 µM. The figures for the IC50 in data set [3] and in data set [4] were 3.2 µM and 1.2 µM, respectively. Besides, the EC50 entry in the data set on CEM-SS [5] is reported as “Not Active”.

For the compound `COC(=O)c1cc(C(=CCCCC=O)c2cc(Cl)c(OC)c(C(=O)OC)c2)cc(Cl)c1OC`, the midpoint of cytotoxicity in the data set with CCRF-CEM, the CC50, lay at 9.6 µM. Moreover, the IC50 stood at 4.9 µM in data set [3] and 4.2 µM in data set [4]. Besides, the EC50 result with CEM-SS [5] is on record as “Not Active”.

Consider `CCC1(CCCC=C(c2cc(Cl)c(OC)c(CO)c2)c2cc(Cl)c(OC)c(CO)c2)OCCO1`, for which, in the data set on CCRF-CEM, the midpoint of cytotoxicity, the CC50, lay at 16.9 µM. The results for the IC50 in data set [3] and in data set [4] were 3.2 µM and 31.6 µM, respectively. Besides, the EC50 entry in the data set with CEM-SS [5] was “Not Active”.

What is called EC50 is the concentration at which the effect is half-maximal. As a reminder, the CC50 is the concentration that lowers cell viability or growth by half. The term IC50 denotes the concentration that inhibits the measured activity by half.

(Values after ChEMBL document CHEMBL1132112, “Novel modifications in the alkenyldiarylmethane (ADAM) series of non-nucleoside reverse transcriptase inhibitors” (J Med Chem, 1999).)
